The values that follow come from ChEMBL document CHEMBL1137088, “Distamycin analogues with enhanced lipophilicity: synthesis and antimicrobial activity” (2004).

The test system of experiment [1] is Aspergillus nidulans. Description: Antifungal activity against Aspergillus nidulans CABI 0160037 strain; na = not active. It counts as functional.
Experiment [2] is described as follows: Antibacterial activity against Proteus vulgaris NCTC 4175 strain; na = not active. It counts as functional.
Experiment [3] deals with Staphylococcus aureus. Description: Antibacterial activity against methicillin-resistant Staphylococcus aureus (MRSA) PHLS M1 strain. It counts as functional. In a few lines: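 Read-out is the minimum inhibitory concentration, reported in µM. Amoxycillin is tested alongside as the reference antibiotic.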
For experiment [4], the system named is Mycolicibacterium fortuitum. Description: Antibacterial activity against Mycobacterium fortuitum NCTC 10394 strain; na = not active. It counts as functional, organism-based.
Experiment [5] has as its system Escherichia coli. Description: Antibacterial activity against Escherichia coli NCTC 9001 strain. The format is functional, organism-based.
Experiment [6] has as its system Aspergillus niger. Description: Antifungal activity against Aspergillus niger IMI17454 strain. It counts as functional.
Experiment [7] deals with Enterococcus faecalis. Description: Antibacterial activity against Streptococcus faecalis NCTC 775 strain; na = not active. The format is functional, organism-based.
The nature of experiment [8]: Antifungal activity against Candida albicans NCPF 3179 strain; na = not active. It counts as functional.
The subject of experiment [9] is Staphylococcus aureus. Description: Antibacterial activity against Staphylococcus aureus NCTC 6571 strain; na = not active. It counts as functional, organism-based.
Experiment [10] concerns Enterobacter cloacae. Description: Antibacterial activity against Enterobacter cloacae NCTC 10005 strain. It counts as functional, organism-based.
The test system of experiment [11] is Klebsiella aerogenes. Description: Antibacterial activity against Klebsiella aerogenes WRL CN 345 strain; na = not active. It counts as functional, organism-based.
Experiment [12] can be described thus: Antibacterial activity against Enterobacter cloacae NCTC 10005 strain. The format is functional.
The subject of experiment [13] is Aspergillus nidulans. Description: Antifungal activity against Aspergillus nidulans CABI 0160037 strain. The format is functional.
Experiment [14] relates to Klebsiella aerogenes. Description: Antibacterial activity against Klebsiella aerogenes WRL CN 345 strain. It counts as functional, WRL CN 375.
In experiment [15] the test system is Staphylococcus aureus. Description: Antibacterial activity against Staphylococcus aureus NCTC 6571 strain. It counts as functional.
Experiment [16] deals with Mycolicibacterium fortuitum. Description: Antibacterial activity against Mycobacterium fortuitum NCTC 10394 strain. It counts as functional.
For experiment [17], the system named is Escherichia coli. Description: Antibacterial activity against Escherichia coli NCTC 9001 strain. It counts as functional.
Experiment [18] has as its system Candida albicans. Description: Antifungal activity against Candida albicans NCPF 3179 strain. It counts as functional.
The test system of experiment [19] is Enterococcus faecalis. Description: Antibacterial activity against Streptococcus faecalis NCTC 775 strain. The format is functional.
Experiment [20] deals with Proteus vulgaris. Description: Antibacterial activity against Proteus vulgaris NCTC 4175 strain. It counts as functional.
Experiment [21] has as its system Staphylococcus aureus. Description: Antibacterial activity against MRSA PHLS M1 strain; na = not active. The format is functional, organism-based.
Experiment [22] relates to Aspergillus niger. Description: Antifungal activity against Aspergillus niger IMI17454 strain; na = not active. The format is functional.
Where [23] appears, read: Aspergillus niger, read-out: MIC.
Setting [24] is: Klebsiella aerogenes, WRL CN 375, read-out: MIC.
[25] abbreviates: Candida albicans, read-out: MIC.

In brackets after ≈: the same amount, converted by molar mass. Several values for one entry are separate records, joined by “and”; a condition that tells them apart may be missing. Identical values can stand only once. Activity calls are given as the source filed them. The calls are words filed in the database; no cut-off is given here.

What is called MIC is the lowest concentration that inhibits growth of the organism. Take `CC(C)CCn1cc(NC(=O)c2cc(NC=O)cn2C)cc1C(=O)Nc1cc(C(=O)NCCCN2CCOCC2)n(C)c1`: the MIC entry in [1], in experiment [2], in [4], in experiment [5], in [7] and in experiment [8] was “inactive” in each case. The MIC entry in experiment [9], in experiment [10] and in [11] was “inactive” each time. Further, the MIC in [3] and in experiment [6] (setting [23]) was 70.6 µM (≈ 42 µg/mL) throughout.
In the case of `Cc1oc(CNC(=O)c2cc(NC(=O)c3cc(NC=O)cn3C)cn2C)nc1C(=O)NCCCN(C)C`, the MIC entry in experiment [2], in experiment [4], in [5], in experiment [7], in [8] and in experiment [9] was “inactive” throughout. Further, the MIC entry in experiment [11] is “inactive”. In addition, the MIC in experiment [3], in experiment [12], in experiment [13] and in experiment [6] (setting [23]) was 160 µM (not active) (≈ 82 µg/mL) in each case.
With `Cc1sc(NC(=O)c2cc(NC=O)cn2C)cc1C(=O)Nc1cc(C(=O)NCCCN(C)C)n(C)c1`, the MIC stood at 159 µM (≈ 81.7 µg/mL) in experiment [14] (setting [24]); 39.8 µM (≈ 20.4 µg/mL) in experiment [15]; 159 µM (≈ 81.7 µg/mL) in experiment [3]; 159 µM (≈ 81.7 µg/mL) in experiment [12]; 159 µM (≈ 81.7 µg/mL) in experiment [13]; 159 µM (≈ 81.7 µg/mL) in experiment [16]. Further, the MIC in [6] (setting [23]) came out at 159 µM (≈ 81.7 µg/mL); in experiment [17], 159 µM (≈ 81.7 µg/mL); in experiment [18] (setting [25]), 159 µM (≈ 81.7 µg/mL); in experiment [19] it was 79.6 µM (≈ 40.9 µg/mL); in experiment [20], 79.6 µM (≈ 40.9 µg/mL).
With `CC(=O)Nc1cc(C(=O)Nc2cc(C(=O)Nc3cc(C(=O)NCCCN(C)C)n(C)c3)n(C(C)C)c2)n(C)c1`, the MIC is 147 µM (≈ 79.2 µg/mL) in experiment [14]; 153 µM (≈ 82.4 µg/mL) in experiment [14] (setting [24]); 147 µM (≈ 79.2 µg/mL) in [16]; 153 µM and 73.5 µM in [6]; 147 µM (≈ 79.2 µg/mL) in experiment [18]; 153 µM (≈ 82.4 µg/mL) in [18] (setting [25]). The MIC came to 73.5 µM (≈ 39.6 µg/mL) in experiment [19] and 153 µM (≈ 82.4 µg/mL) in experiment [20]. In addition, the MIC result in [21], in [1], in [2], in experiment [4], in experiment [5] and in experiment [7] was “inactive” throughout. Further, the MIC result in experiment [9] and in experiment [10] was “inactive” each time.
For `CC(=O)Nc1cc(C(=O)Nc2cc(C(=O)Nc3cc(C(=O)NCCCN4CCOCC4)n(C)c3)n(CCC(C)C)c2)n(C)c1`, the MIC result in experiment [21], in experiment [1], in experiment [2], in experiment [5], in experiment [7] and in experiment [8] was “inactive” each time. Moreover, the MIC entry in experiment [9], in experiment [22], in [10] and in [11] was “inactive” each time. The lowest concentration to inhibit growth in experiment [16] (MIC) was 140 µM (≈ 85.2 µg/mL).
As for `CC(=O)Nc1cc(C(=O)Nc2cc(C(=O)Nc3cc(C(=O)NCCCN(C)C)n(C)c3)n(C)c2)c(C)s1`, the MIC was 156 µM (≈ 82.3 µg/mL) in experiment [14] (setting [24]), 156 µM (not active) (≈ 82.3 µg/mL) in [15], 156 µM (≈ 82.3 µg/mL) in experiment [6] (setting [23]) and 156 µM (≈ 82.3 µg/mL) in [20]. Besides, the MIC result in experiment [21], in experiment [1], in experiment [4], in experiment [5], in experiment [7] and in experiment [8] was “inactive” each time. In addition, the MIC entry in experiment [10] is “inactive”.
As to `CC(C)n1cc(NC(=O)c2cc(NC=O)cn2C)cc1C(=O)Nc1cc(C(=O)NCCCN2CCOCC2)n(C)c1`, the MIC result in experiment [21], in [1], in experiment [2], in [4], in [5] and in experiment [7] was “inactive” each time. The MIC result in [8], in experiment [9], in experiment [22], in experiment [10] and in experiment [11] was “inactive” throughout.
Take `CC(=O)Nc1cc(C(=O)Nc2cc(C(=O)Nc3nc(C(=O)NCCCN(C)C)c(C(C)C)s3)n(C)c2)n(C)c1`: the MIC entry in [21], in [2], in [4], in experiment [5], in experiment [8] and in experiment [9] was “inactive” throughout. The MIC entry in [10] and in experiment [11] was “inactive” in each case. The MIC in [6] (setting [23]) and in [19] was 74.5 µM (≈ 41.5 µg/mL) in each case.
